Source: ChEMBL document CHEMBL1799964, “Synthesis of novel vitamin K2 analogues with modification at the ω-terminal position and their biological evaluation as potent steroid and xenobiotic receptor (SXR) agonists” (J Med Chem, 2011)

Experiments:
[1] = target: T1, Nuclear receptor subfamily 1 group I member 2 (Homo sapiens, UniProt O75469); test: Agonist activity at human SXR transfected in human HepG2 cells coexpressing GAL4 assessed as activation of receptor-mediated CYP3A4 gene transcription at 1 X 10^-6 M after 48 hrs by luciferase reporter gene assay; details: hepg2, 48 h, 1 µM
T1 sequence (O75469 whole entry): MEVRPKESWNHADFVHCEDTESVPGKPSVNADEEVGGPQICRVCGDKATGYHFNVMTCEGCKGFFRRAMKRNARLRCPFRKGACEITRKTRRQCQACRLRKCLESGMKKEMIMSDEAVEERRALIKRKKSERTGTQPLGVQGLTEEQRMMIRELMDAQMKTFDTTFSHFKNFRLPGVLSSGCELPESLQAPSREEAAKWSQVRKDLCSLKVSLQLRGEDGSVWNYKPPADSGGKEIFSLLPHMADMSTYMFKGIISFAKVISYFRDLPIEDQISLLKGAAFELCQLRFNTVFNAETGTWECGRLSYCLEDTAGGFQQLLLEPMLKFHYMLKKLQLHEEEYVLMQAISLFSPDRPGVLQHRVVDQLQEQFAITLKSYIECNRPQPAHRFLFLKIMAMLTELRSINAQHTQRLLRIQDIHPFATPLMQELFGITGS

[2] = target: T1, Nuclear receptor subfamily 1 group I member 2; test: Binding affinity to human SXR transfected in human HepG2 cells coexpressing GAL4 assessed as transcriptional activation at 5 X 10^-6 M after 48 hrs by luciferase reporter gene assay; assay type: cell-based; details: hepg2, 48 h, 5 µM
How it was run: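 HepG2 cells (2 x 10⁵/well) transfected by Lipofectamine with pM-SXR (0.1 μg), pGVP2-GAL2 luciferase reporter (1.0 μg) and pRL-CMV (0.05 μg). Mean ± SD of three independent experiments; Student's t test.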

[3] = test system: Homo sapiens; test: Drug level in osteoporotic patient at 45 […] administered daily; assay type: ADME, organism-based; details: in vivo, read-out: Drug uptake

| Activity [1] | Activity [2] | concentration [3] [nM] | Compound |
| --- | --- | --- | --- |
| Active | Active |  | CC(C)=CCC1=C(C)C(=O)c2ccccc2C1=O |
| Active | Active |  | CC(C)=CCC/C(C)=C/CC/C(C)=C/CC1=C(C)C(=O)c2ccccc2C1=O |
| Active | Not Active |  | CC1=C(C/C=C(\C)CC/C=C(\C)CC/C=C(\C)CC/C=C(\C)CO)C(=O)c2ccccc2C1=O |
|  | Active |  | CC(C)=CCC/C(C)=C/CC1=C(C)C(=O)c2ccccc2C1=O [MENAQUINONE-2] |
| Active | Not Active |  | CC1=C(C/C=C(\C)CC/C=C(\C)CC/C=C(\C)CO)C(=O)c2ccccc2C1=O |
| Active | Active |  | CC1=C(C/C=C(\C)CC/C=C(\C)Cc2ccccc2)C(=O)c2ccccc2C1=O |
| Active | Active | 1000 | CC(C)=CCC/C(C)=C/CC/C(C)=C/CC/C(C)=C/CC1=C(C)C(=O)c2ccccc2C1=O [MENATETRENONE] |
| Active | Not Active |  | CC1=C(C/C=C(\C)CC/C=C(\C)CO)C(=O)c2ccccc2C1=O |
| Active | Active |  | CC1=C(C/C=C(\C)CC/C=C(\C)CC/C=C(\C)Cc2ccccc2)C(=O)c2ccccc2C1=O |
|  | Active |  | CO[C@H]1/C=C/O[C@@]2(C)Oc3c(C)c(O)c4c(O)c(c(/C=N/N5CCN(C)CC5)c(O)c4c3C2=O)NC(=O)/C(C)=C\C=C\[C@H](C)[C@H](O)[C@@H](C)[C@@H](O)[C@@H](C)[C@H](OC(C)=O)[C@@H]1C [RIFAMPIN] |
